{"data": "Experimental data from different studies", "target": "Calcium/calmodulin-dependent protein kinase type II subunit gamma (CAMK2G, Homo sapiens, UniProt Q13555)", "note": "Compare with care: the assays were run in different laboratories."}
{"SMILES": "Cc1cc(O)c(-c2ccc([C@@H](C)CN(C)C)cc2)c2c1[nH]c(=O)c1sccc12", "read-out": "cell-free assay", "action": "inhibitor", "concentration": "0.1 µM", "setting": "lysate", "measurement": "inhibition", "value": "-11.1%"}
{"SMILES": "CN1CCN(C(=O)c2ccc(NC(=O)Nc3ccc(N(C)c4ccnc(Nc5ccc(CS(C)(=O)=O)cc5)n4)cc3)cc2)CC1", "read-out": "binding", "concentration": "1 µM", "measurement": "remaining binding", "value": "100%"}
{"SMILES": "CCCCC(=O)Nc1ccc(-c2ccc3ncn(CCC)c(=O)c3c2)cn1", "read-out": "binding", "method": "competition with immobilised ligand", "concentration": "0.5 µM", "measurement": "remaining binding", "value": "100%"}
{"SMILES": "CC(C)S(=O)(=O)c1ccc2nccc(Nc3ccc4sc(C5CCCC5)nc4c3)c2c1", "read-out": "enzyme activity", "action": "inhibitor", "concentration": "1 µM", "measurement": "activity vs control", "value": "104%"}
{"SMILES": "CC#CC(=O)N1CCC[C@H]1c1nc(-c2ccc(C(=O)Nc3ccccn3)cc2)c2c(N)nccn12", "read-out": "enzyme activity", "action": "inhibitor", "concentration": "1 µM", "measurement": "inhibition", "value": "0%"}
{"SMILES": "C[C@H]1CC[C@H](n2c3cnccc3c3cnc(Nc4ccc5c(n4)CCN(C(=O)CO)C5)nc32)CC1", "read-out": "binding", "concentration": "1 µM", "measurement": "remaining binding", "value": "40%"}
{"SMILES": "C1=C/COCc2cc(ccc2OCCN2CCCC2)Nc2nccc(n2)-c2cccc(c2)COC/1", "read-out": "binding", "concentration": "0.1 µM", "measurement": "remaining binding", "value": "89%"}
{"SMILES": "CO[C@@H]1[C@H](N(C)C(=O)c2ccccc2)C[C@H]2O[C@]1(C)n1c3ccccc3c3c4c(c5c6ccccc6n2c5c31)C(=O)NC4", "read-out": "enzyme activity", "action": "inhibitor", "concentration": "1 µM", "measurement": "inhibition", "value": "90%"}
